Results published in article PMC5488297 (Chemistry (Weinheim an Der Bergstrasse, Germany), 2017).
Values belong to the compound of their own block, whether it stands above or below them.

Columns and labels:
[1] = tested on: FAK/Akt integrin‐activated transduction pathway; conditions: cited from earlier work
[2] = tested on: integrin‐mediated cell infiltration processes; conditions: cited from earlier work
[3] = tested on: U87 (αVβ3+) human glioblastoma cells; test: Anti‐proliferative activity, CellTiter-Glo ATP cell viability, U87; assay type: cell-based; conditions: 144 h
Method in brief: (§1)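 U87 human glioblastoma cells were used alongside an isogenic U87 clone with the β3 integrin subunit gene deleted by CRISPR-Cas9. Absence of αVβ3 was confirmed by flow cytometry using anti-αVβ3 antibody LM609 plus a fluorescent secondary antibody. Cells were exposed to increasing concentrations of test compound for 144 h, with free paclitaxel run in parallel. Viability was read as cellular ATP by CellTiter-Glo. IC50 was taken as the concentration giving 50 % inhibition of viability.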

U87 β3‐KO (αVβ3−) cells = test: Anti‐proliferative activity, CellTiter-Glo ATP cell viability, U87 β3‐KO; assay type: cell-based; conditions: Homo sapiens, 144 h
Method in brief: as §1

[4] = tested on: U87 (αVβ3+) and U87 β3‐KO (αVβ3−) cells; test: Targeting index / selectivity between U87 β3‐KO and U87 cells; assay type: cell-based, human; conditions: for Targeting index (TI): [IC50(αVβ3−)/IC50(αVβ3+)]conjugate/[IC50(αVβ3−)/IC50(αVβ3+)]paclitaxel
Method in brief: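 The targeting index uses IC50s from the 144 h CellTiter-Glo ATP viability assay on the isogenic U87 and U87 β3-KO (CRISPR-Cas9 β3 deletion) pair. The ratio IC50(β3-KO)/IC50(U87) for the conjugate is divided by the same ratio for free paclitaxel tested in parallel under identical conditions.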

purified αVβ3 receptor = purified αVβ3 receptor (Homo sapiens, UniProt P05106+P06756); test: Inhibition of biotinylated vitronectin binding to purified αVβ3 receptor
Sequence of purified αVβ3 receptor (P06756 891-1048): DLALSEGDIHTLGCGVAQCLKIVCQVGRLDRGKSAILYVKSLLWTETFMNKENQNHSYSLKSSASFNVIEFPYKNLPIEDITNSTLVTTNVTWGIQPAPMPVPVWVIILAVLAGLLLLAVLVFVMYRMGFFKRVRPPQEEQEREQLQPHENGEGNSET
Sequence of purified αVβ3 receptor (P06756 31-889): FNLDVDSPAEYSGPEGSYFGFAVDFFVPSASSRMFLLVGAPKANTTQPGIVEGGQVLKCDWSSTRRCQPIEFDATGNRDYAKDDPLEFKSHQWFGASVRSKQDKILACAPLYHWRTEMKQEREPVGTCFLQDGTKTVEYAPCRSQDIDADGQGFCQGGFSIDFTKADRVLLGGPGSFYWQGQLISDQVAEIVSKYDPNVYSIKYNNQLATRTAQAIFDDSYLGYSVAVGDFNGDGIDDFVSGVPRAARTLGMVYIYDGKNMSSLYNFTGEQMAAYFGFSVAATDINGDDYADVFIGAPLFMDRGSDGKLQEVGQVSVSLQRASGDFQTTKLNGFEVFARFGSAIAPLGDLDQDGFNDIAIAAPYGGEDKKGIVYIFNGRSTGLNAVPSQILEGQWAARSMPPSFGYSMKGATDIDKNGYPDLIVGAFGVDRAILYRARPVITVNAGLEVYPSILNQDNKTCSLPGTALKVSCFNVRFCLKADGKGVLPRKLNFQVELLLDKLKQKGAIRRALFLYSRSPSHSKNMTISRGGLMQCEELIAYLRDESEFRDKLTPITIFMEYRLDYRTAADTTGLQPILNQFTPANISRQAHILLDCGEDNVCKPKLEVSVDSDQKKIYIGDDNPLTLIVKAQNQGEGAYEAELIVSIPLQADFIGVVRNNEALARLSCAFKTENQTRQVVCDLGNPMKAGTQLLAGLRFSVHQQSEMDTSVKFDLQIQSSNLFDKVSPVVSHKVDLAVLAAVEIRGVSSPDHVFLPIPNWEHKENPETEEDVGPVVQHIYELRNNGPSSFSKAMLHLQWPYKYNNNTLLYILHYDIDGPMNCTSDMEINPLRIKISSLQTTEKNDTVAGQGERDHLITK
Sequence of purified αVβ3 receptor (P05106 27-788): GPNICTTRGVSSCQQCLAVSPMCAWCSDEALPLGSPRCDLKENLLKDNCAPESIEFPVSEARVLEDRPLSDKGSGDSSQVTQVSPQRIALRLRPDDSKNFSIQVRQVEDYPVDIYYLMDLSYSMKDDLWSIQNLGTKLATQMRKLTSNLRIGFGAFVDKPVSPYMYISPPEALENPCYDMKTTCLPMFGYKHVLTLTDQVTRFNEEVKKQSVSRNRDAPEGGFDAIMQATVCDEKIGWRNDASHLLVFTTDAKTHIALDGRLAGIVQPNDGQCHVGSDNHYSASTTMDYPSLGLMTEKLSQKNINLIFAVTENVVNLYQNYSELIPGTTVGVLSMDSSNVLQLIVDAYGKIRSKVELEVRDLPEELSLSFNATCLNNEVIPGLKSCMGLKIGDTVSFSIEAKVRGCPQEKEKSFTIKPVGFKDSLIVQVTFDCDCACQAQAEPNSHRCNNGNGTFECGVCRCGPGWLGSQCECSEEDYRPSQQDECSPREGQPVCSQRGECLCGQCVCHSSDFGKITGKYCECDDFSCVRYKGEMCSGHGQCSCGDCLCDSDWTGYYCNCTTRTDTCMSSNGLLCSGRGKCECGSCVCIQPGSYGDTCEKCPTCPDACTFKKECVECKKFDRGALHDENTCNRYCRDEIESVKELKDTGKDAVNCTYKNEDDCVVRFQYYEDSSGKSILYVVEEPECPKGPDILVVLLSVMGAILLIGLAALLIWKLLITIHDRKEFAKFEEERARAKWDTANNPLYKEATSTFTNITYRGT

Compound: cyclo[DKP‐isoDGR] [compound 1]
effect on FAK/Akt integrin‐activated transduction pathway [1]: inhibitory effects
effect on integrin‐mediated cell infiltration processes [2]: inhibitory effects

IC50 [3]: 0.64 nM
IC50 (U87 β3‐KO (αVβ3−) cells): 0.28 nM
Compound: CC(=O)O[C@H]1C(=O)[C@@]2(C)[C@H]([C@H](OC(=O)c3ccccc3)[C@]3(O)C[C@H](OC(=O)[C@H](O)[C@@H](NC(=O)c4ccccc4)c4ccccc4)C(C)=C1C3(C)C)[C@]1(OC(C)=O)CO[C@@H]1C[C@@H]2O [Paclitaxel]
times more effective on U87 β3‐KO cells (than on U87) ([4]; 144 h): 2.3 times
Targeting index (TI) ([4]; 144 h): 1

Compound: CC(=O)O[C@H]1C(=O)[C@@]2(C)[C@H]([C@H](OC(=O)c3ccccc3)[C@]3(O)C[C@H](OC(=O)[C@H](OC(=O)N(C)CCN(C)C(=O)OCc4ccc(NC(=O)[C@H](C)NC(=O)[C@@H](NC(=O)CCCC(=O)NCc5ccc(CN6C(=O)[C@H]7CC(=O)N[C@@H](CCCNC(=N)N)C(=O)NCC(=O)N[C@@H](CC(=O)O)C(=O)NC[C@H]6C(=O)N7)cc5)C(C)C)cc4)[C@@H](NC(=O)c4ccccc4)c4ccccc4)C(C)=C1C3(C)C)[C@]1(OC(C)=O)CO[C@@H]1C[C@@H]2O [compound 4, cyclo[DKP‐RGD]‐Val‐Ala‐PTX]
IC50 (purified αVβ3 receptor): 13.3 ± 3.6 nM
Targeting index (TI) ([4]; 144 h): 2.4

Compound: CC(=O)O[C@H]1C(=O)[C@@]2(C)[C@H]([C@H](OC(=O)c3ccccc3)[C@]3(O)C[C@H](OC(=O)[C@H](OC(=O)N(C)CCN(C)C(=O)OCc4ccc(NC(=O)[C@H](C)NC(=O)[C@@H](NC(=O)CCCC(=O)NCc5ccc(CN6C(=O)[C@H]7CC(=O)N[C@H](C(=O)O)CC(=O)NCC(=O)N[C@@H](CCCNC(=N)N)C(=O)NC[C@H]6C(=O)N7)cc5)C(C)C)cc4)[C@@H](NC(=O)c4ccccc4)c4ccccc4)C(C)=C1C3(C)C)[C@]1(OC(C)=O)CO[C@@H]1C[C@@H]2O [compound 2, cyclo[DKP‐isoDGR]‐Val‐Ala‐PTX]
IC50 (purified αVβ3 receptor): 11 ± 0.2 nM
affinity for the purified integrin αVβ3 receptor (in words) (purified αVβ3 receptor): low nanomolar affinity
Targeting index (TI) ([4]; 144 h): 9.9
targeting ability (in words) ([4]; two isogenic cancer cell lines expressing integrin αVβ3 at different levels): notable targeting ability
